Laboratory results as given in ChEMBL document CHEMBL4052664, “Novel pyridyl nitrofuranyl isoxazolines show antibacterial activity against multiple drug resistant Staphylococcus species” (Bioorg Med Chem, 2017).
pIC50: −log10 of the molar value. In brackets after ≈: the same amount, converted by molar mass. Activity calls are given as the source filed them. The calls are words filed in the database; no cut-off is given here.

What was measured:
Staphylococcus aureus [1] = test: Antibacterial activity against methicillin-sensitive Staphylococcus aureus ATCC 9144 after 20 hrs by broth micro dilution method; format: functional; details: ATCC 9144, 20 h
Outline: (§1)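 Broth microdilution per CLSI guidelines in Mueller Hinton Broth. Growth was read as optical density at 600 nm after 20 hours. The MIC was taken as the lowest drug concentration at which OD600 stayed below 0.10. Run in triplicate.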

Staphylococcus aureus [2] = test: Antibacterial activity against methicillin-resistant Staphylococcus aureus EMRSA-15 after 20 hrs by broth microdilution method; format: functional; details: EMRSA-15, 20 h
Outline: (§2)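 Broth microdilution per CLSI guidelines in Mueller Hinton Broth. Growth read as optical density at 600 nm after 20 h. MIC taken as the lowest concentration giving OD600 below 0.10. Run in triplicate.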

Staphylococcus aureus [3] = test: Antibacterial activity against methicillin-resistant Staphylococcus aureus EMRSA-16 after 20 hrs by broth microdilution method; format: functional; details: EMRSA-16, 20 h; outline: as §2
HeLa = test: Cytotoxicity against human HeLa cells assessed as reduction in cell viability after 96 hrs by MTT assay; format: cell-based
Outline: (§3)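 HeLa cells were kept in DMEM with 10% FBS, 2 mM L-glutamine, non-essential amino acids and penicillin-streptomycin at 37 °C, 5% CO2. 10,000 cells per well were plated and left 24 h. Compound was then added in triplicate for 96 h continuous exposure. MTT read-out was absorbance at 570 nm. IC50 came from dose-response analysis.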

WI-38 = test: Cytotoxicity against human WI38 cells assessed as reduction in cell viability after 96 hrs by MTT assay; format: cell-based; details: WI-38, 96 h
Outline: as §3, with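 “WI-38 lung fibroblasts” for “HeLa cells”, “15%” for “10%”, “fitting.” for “analysis.”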

Klebsiella pneumoniae [4] = test: Antibacterial activity against Klebsiella pneumoniae NCTC 13368 after 20 hrs by broth micro dilution method; format: functional; details: NCTC 13368, 20 h; outline: as §1
Klebsiella pneumoniae [5] = test: Antibacterial activity against Klebsiella pneumoniae M6 after 20 hrs by broth micro dilution method; format: functional; details: M6, 20 h; outline: as §1
Acinetobacter baumannii [6] = test: Antibacterial activity against Acinetobacter baumannii ATCC BAA-1710 after 20 hrs by broth micro dilution method; format: functional; details: ATCC BAA-1710, 20 h; outline: as §1
Acinetobacter baumannii [7] = test: Antibacterial activity against Acinetobacter baumannii ATCC 17978 after 20 hrs by broth micro dilution method; format: functional; details: ATCC 17978, 20 h; outline: as §1
Pseudomonas aeruginosa [8] = test: Antibacterial activity against Pseudomonas aeruginosa PAO1 after 20 hrs by broth micro dilution method; format: functional; details: PAO1, 20 h; outline: as §1
Pseudomonas aeruginosa [9] = test: Antibacterial activity against Pseudomonas aeruginosa NCTC 13437 after 20 hrs by broth micro dilution method; format: functional; details: NCTC 13437, 20 h; outline: as §1
[10] = tested on: Staphylococcus epidermidis; test: Antibacterial activity against Staphylococcus epidermidis ATCC 35984 after 20 hrs by broth microdilution method; format: functional; details: RP62A; outline: as §1
Staphylococcus aureus [11] = test: Antibacterial activity against Staphylococcus aureus A1988 after 20 hrs by broth microdilution method; format: functional; details: A1988, 20 h; outline: as §1
Staphylococcus aureus [12] = test: Antibacterial activity against Staphylococcus aureus BGW541 after 20 hrs by broth microdilution method; format: functional; details: BGW541, 20 h; outline: as §1
Staphylococcus aureus [13] = test: Antibacterial activity against methicillin-resistant Staphylococcus aureus NCTC 12493 after 20 hrs by broth microdilution method; format: functional; details: NCTC 12493, 20 h; outline: as §2
Staphylococcus aureus [14] = test: Antibacterial activity against Staphylococcus aureus isolate 13142 after 20 hrs by broth microdilution method; format: functional; details: isolate 13142, 20 h; outline: as §1
Staphylococcus aureus [15] = test: Antibacterial activity against Staphylococcus aureus NCTC 6571 after 20 hrs by broth microdilution method; format: functional; details: NCTC 6571, 20 h; outline: as §1
Staphylococcus aureus [16] = test: Antibacterial activity against Staphylococcus aureus NCTC 8325 after 20 hrs by broth microdilution method; format: functional; details: NCTC 8325, 20 h; outline: as §1
Staphylococcus aureus [17] = test: Bactericidal activity against methicillin-sensitive Staphylococcus aureus ATCC 9144 after 24 hrs; format: functional; details: ATCC 9144, 24 h
Outline: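 From the MIC plate, 10ul was taken from every well at and above the MIC and spotted onto tryptic soy agar. Plates were incubated 24 h at 37 °C. The MBC was the concentration at which no colonies grew.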

Staphylococcus aureus [18] = test: Ratio of MBC to MIC against methicillin-sensitive Staphylococcus aureus ATCC 9144; format: functional
Outline: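 MBC/MIC ratio from the broth microdilution MIC (Mueller Hinton Broth, OD600 <0.10 after 20 h, triplicate) and the MBC (MIC-plate wells at and above the MIC spotted on tryptic soy agar, 37 °C 24 h, no colonies). A ratio of 1 or 2 was taken as bactericidal; 4 or 16 as bacteriostatic.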

Staphylococcus aureus [19] = test: Bacteriostatic activity against methicillin-resistant Staphylococcus aureus EMRSA-15 at 4 times MIC after 5 to 24 hrs by time kill assay; format: functional
Outline: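 Mueller Hinton Broth flasks (50 mL) inoculated at ~10^6 cfu/mL. Agent added at 4x MIC and shaken at 200 rpm, 37 °C. Samples taken hourly for 8 h and at 24 h. Viable counts by modified Miles-Misra dilution. Values are the average of at least three replicate experiments, SEM shown.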

SMILES | MIC (Staphylococcus aureus [1]) [µg/mL] | MIC (Staphylococcus aureus [2]) [µg/mL] | MIC (Staphylococcus aureus [3]) [µg/mL] | pIC50 (HeLa) | pIC50 (WI-38) | MIC (Klebsiella pneumoniae [4]) [µg/mL] | MIC (Klebsiella pneumoniae [5]) [µg/mL] | MIC (Acinetobacter baumannii [6]) [µg/mL] | MIC (Acinetobacter baumannii [7]) [µg/mL] | MIC (Pseudomonas aeruginosa [8]) [µg/mL] | MIC (Pseudomonas aeruginosa [9]) [µg/mL] | MIC [10] [µg/mL] | MIC (Staphylococcus aureus [11]) [µg/mL] | MIC (Staphylococcus aureus [12]) [µg/mL] | MIC (Staphylococcus aureus [13]) [µg/mL] | MIC (Staphylococcus aureus [14]) [µg/mL] | MIC (Staphylococcus aureus [15]) [µg/mL] | MIC (Staphylococcus aureus [16]) [µg/mL] | further results
O=[N+]([O-])c1ccc(C2=NOC(c3ccc(-c4ccccn4)cc3)C2)o1 (stereo unspecified) | > 128 | > 128 | > 128 | < 4.30 | < 4.30 |  |  |  |  |  |  |  |  |  |  |  |  |  | 
O=[N+]([O-])c1ccc(C2=NOC(c3ccc(N4CCN(Cc5ccncc5)CC4)cc3)C2)o1 (stereo unspecified) | 16 (≈ 36.9 µM) | > 128 | 128 (≈ 295 µM) | < 4.30 | < 4.30 | > 128 | > 128 | > 128 | > 128 | > 128 | > 128 |  |  |  |  |  |  |  | 
O=[N+]([O-])c1ccc(C2=NOC(c3ccc(-c4cccnc4)cc3)C2)o1 (stereo unspecified) | 32 (≈ 95.4 µM) | 64 (≈ 191 µM) | 16 (≈ 47.7 µM) | < 4.30 | < 4.30 |  |  |  |  |  |  |  |  |  |  |  |  |  | 
O=[N+]([O-])c1ccc(C2=NOC(c3ccc(N4CCN(Cc5cccnc5)CC4)cc3)C2)o1 (stereo unspecified) | 16 (≈ 36.9 µM) | 16 (≈ 36.9 µM) | 32 (≈ 73.8 µM) | < 4.30 | < 4.30 | > 128 | > 128 | > 128 | > 128 | > 128 | > 128 | 4 to 8 (≈ 9.23 to 18.5 µM) | 8 (≈ 18.5 µM) | 8 (≈ 18.5 µM) | 4 to 8 (≈ 9.23 to 18.5 µM) | 8 to 16 (≈ 18.5 to 36.9 µM) | 16 (≈ 36.9 µM) | 16 (≈ 36.9 µM) | MBC (Staphylococcus aureus [17]): ≥ 128 µg/mL; Ratio (Staphylococcus aureus [18]): 8; Activity (Staphylococcus aureus [19]): Active
COc1ccc(CN2CCN(c3ccc(C4CC(c5ccc([N+](=O)[O-])o5)=NO4)cc3)CC2)cn1 (stereo unspecified) | 32 (≈ 69 µM) | 128 (≈ 276 µM) | 32 (≈ 69 µM) | < 4.30 | < 4.30 | > 128 | > 128 | > 128 | > 128 | > 128 | > 128 |  |  |  |  |  |  |  | 
O=C1CN(/N=C/c2ccc([N+](=O)[O-])o2)C(=O)N1 [NITROFURANTOIN] | 16 (≈ 67.2 µM) | 16 (≈ 67.2 µM) | 16 (≈ 67.2 µM) |  |  |  |  |  |  |  |  | 16 (≈ 67.2 µM) | 16 (≈ 67.2 µM) | 16 (≈ 67.2 µM) | 16 (≈ 67.2 µM) | 16 (≈ 67.2 µM) | 16 (≈ 67.2 µM) | 16 (≈ 67.2 µM) | 
CC(C)(C)OC(=O)N1CCN(c2ccc(C3CC(c4ccc([N+](=O)[O-])o4)=NO3)cc2)CC1 (stereo unspecified) | 32 (≈ 72.3 µM) | > 128 | > 128 | < 4.30 | < 4.30 | > 128 | > 128 | > 128 | > 128 | > 128 | > 128 |  |  |  |  |  |  |  | 
O=[N+]([O-])c1ccc(C2=NOC(c3ccc(N4CCN(Cc5ccc(F)nc5)CC4)cc3)C2)o1 (stereo unspecified) | 32 (≈ 70.9 µM) | 128 (≈ 284 µM) | 16 (≈ 35.4 µM) | < 4.30 | < 4.30 | > 128 | > 128 | > 128 | > 128 | > 128 | > 128 |  |  |  |  |  |  |  | 
COc1cccc2c1C(=O)c1c(O)c3c(c(O)c1C2=O)C[C@@](O)(C(=O)CO)C[C@@H]3O[C@H]1C[C@H](N)[C@H](O)[C@H](C)O1 [DOXORUBICIN] |  |  |  | 7.15 | 7.15 |  |  |  |  |  |  |  |  |  |  |  |  |  | 
CC1(C)S[C@@H]2[C@H](NC(=O)[C@H](N)c3ccc(O)cc3)C(=O)N2[C@H]1C(=O)O [AMOXICILLIN] | 0.1 to 2 (≈ 0.274 to 5.47 µM) | 128 (≈ 350 µM) | > 128 |  |  |  |  |  |  |  |  | 128 (≈ 350 µM) | > 128 | 0.25 to 0.5 (≈ 0.684 to 1.37 µM) | > 128 | 0.25 (≈ 0.684 µM) | 0.25 (≈ 0.684 µM) | 0.25 to 0.5 (≈ 0.684 to 1.37 µM) | 
O=[N+]([O-])c1ccc(C2=NOC(c3ccc(-c4ccncc4)cc3)C2)o1 (stereo unspecified) | 64 (≈ 191 µM) | 128 (≈ 382 µM) | 64 (≈ 191 µM) | < 4.30 | < 4.30 |  |  |  |  |  |  |  |  |  |  |  |  |  | 
O=C(O)c1cn(C2CC2)c2cc(N3CCNCC3)c(F)cc2c1=O [CIPROFLOXACIN] |  | 32 (≈ 96.6 µM) | 32 (≈ 96.6 µM) |  |  |  |  |  |  |  |  | 0.125 to 0.5 (≈ 0.377 to 1.51 µM) | 0.25 (≈ 0.754 µM) | 0.5 (≈ 1.51 µM) | 0.5 (≈ 1.51 µM) | 0.25 (≈ 0.754 µM) | 0.25 to 0.5 (≈ 0.754 to 1.51 µM) | 0.125 to 0.25 (≈ 0.377 to 0.754 µM) | 
O=[N+]([O-])c1ccc(C2=NOC(c3ccc(N4CCN(Cc5ccccn5)CC4)cc3)C2)o1 (stereo unspecified) | 16 (≈ 36.9 µM) | 32 (≈ 73.8 µM) | 32 (≈ 73.8 µM) | < 4.30 | < 4.30 | > 128 | > 128 | > 128 | > 128 | > 128 | > 128 | 8 to 16 (≈ 18.5 to 36.9 µM) | 16 (≈ 36.9 µM) | 8 to 16 (≈ 18.5 to 36.9 µM) | 8 (≈ 18.5 µM) | 8 to 16 (≈ 18.5 to 36.9 µM) | 16 to 32 (≈ 36.9 to 73.8 µM) | 16 (≈ 36.9 µM) | MBC (Staphylococcus aureus [17]): ≥ 128 µg/mL; Ratio (Staphylococcus aureus [18]): 8
